Series [1] has as its system PC-3. In words: Antiproliferative activity against human PC3 cells after 72 hrs by MTT assay. It counts as functional, cell-based. The note with it: PC-3, 72 h. The gist of the method:
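PC-3 cells seeded at 8×10^3/well and attached 24 h. Medium replaced with serum-free RPMI containing compound (10, 50, 100 µM; DMSO stock, 0.2% DMSO at 100 µM) for 72 h at 37 °C, 5% CO2. MTT added for 4 h, solubilized, absorbance at 570 nm. % survival relative to DMSO; IC50 by nonlinear regression of log concentration vs % survival; n = 3/dose.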

Series [2] relates to PC-3. In words: Antimigratory activity against human PC3 cells after 24 hrs under serum-free condition by wound-healing assay. It counts as functional, cell-based. The settings on record: PC-3, 24 h. In a few lines:
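Confluent PC-3 monolayers (>95%) were scratched with a pipette tip and washed with PBS and serum-free medium. Compounds were added at 20, 50 and 100 µM in serum-free medium, with 0.2% DMSO vehicle, for 24 h. Cells were fixed and Diff-Quick stained. Cells migrating into the wound were counted in ≥3 random fields at 400×. IC50 for 50% inhibition of migration; n = 3/dose.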

For series [3], the species on record is Gallus gallus. In words: Antiangiogenic activity in chicken embryo chorioallantoic membrane model at 1 to 50 ug/disc after 48 hrs. It counts as functional, tissue-based. In a few lines:
(§1)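 Fertilized hen eggs incubated at 37 °C, constant humidity; shell windowed and taped, eggs kept upright. Compounds in CH2Cl2 or MeOH loaded on 2-mm cellulose nitrate discs (1, 10, 50 µg/disc), placed on CAM on day five between large vessels. Imaged at 0 h and every 6 h to 48 h. Blood vessels counted per 8.0 × 6.0 mm area around the disc, plus vessel length change. Graded on a 0–3 scale.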

Series [4] is filed under the species Gallus gallus. As to the kind of experiment: Antiangiogenic activity in chicken embryo chorioallantoic membrane model assessed as number of blood vessels per 48 mm2 area around the treatment disc <12 at 1 to 50 ug/disc after 48 hrs.
The species entered for series [5] is Gallus gallus. As to the kind of experiment: Antiangiogenic activity in chicken embryo chorioallantoic membrane model assessed as number of blood vessels per 48 mm2 area around the treatment disc >16. 3 at 1 to 50 ug/disc after 48 hrs. It counts as functional, tissue-based. The gist of the method: as §1
Series [6] in a line: Cytotoxicity against rat bone marrow cells assessed as inhibition of colony formation at 100 uM by clonogenic assay. It counts as cell-based. The settings on record: bone marrow cell. In a few lines:
(§2)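 Rat femur bone marrow mononuclear cells isolated on a Histopaque-1077 gradient. 20,000 cells were plated in methylcellulose with FCS and rat recombinant GM-CSF, IL-3 and SCF (HALO kit), with compounds or vehicle. After 5 days GM-CFC colonies were measured as ATP luminescence (luciferase/luciferin) against a same-day standard curve. Results were normalized to vehicle means; n = 4; two-way ANOVA with Bonferroni tests.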

The subject of series [7] is PC-3. In words: Antiinvasive activity against human PC3 cells at 50 uM after 24 hrs by cultrex BME assay. It counts as functional, cell-based. The gist of the method: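 PC-3 cells in RPMI with 10% FBS at 37 °C, 5% CO2. The top chamber was coated with BME overnight, then seeded with 50,000 cells in serum-free RPMI. Compounds were added to the top chamber from a 6× (300 µM) solution. The lower chamber held medium with 10% FBS, fibronectin (1 µL/mL) and fMLP (10 nM). After 24 h the invaded cells were labelled with calcein-AM for 1 h, read at ex 485/em 520 nm and counted from a standard curve. n = 3.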

A short description of series [8]: Cytotoxicity against rat bone marrow cells assessed as inhibition of colony formation at 10 uM by clonogenic assay. It counts as cell-based. The settings on record: bone marrow cell. In a few lines: as §2

As a reminder, the IC50 is the point on the concentration scale where inhibition reaches its midpoint. High values mean weaker potency in that assay, low ones greater potency in that assay.

Each structure is given as a SMILES string. Activity calls are given as the source filed them. The calls are words filed in the database; no cut-off is given here.

For `CCOC(=O)Cc1cc(Br)c(OC(C)=O)c(Br)c1`, the IC50 in series [1] and in series [2] was above 100 µM throughout.

With `CCOC(=O)Cc1cc(Br)c(OC(=O)c2ccccc2)c(Br)c1`, the values for the IC50 in series [1] and in series [2] were above 100 µM and 44.6 µM, respectively. For the same molecule, the result in series [3] was Active.

Turning to `CCOC(=O)Cc1cc(Br)c(OC(=O)Cc2ccc(OC)cc2)c(Br)c1`, the IC50 was above 100 µM in series [1] and below 10 µM in series [2]. For the same molecule, in series [3], the outcome was Active.

As for `CC(=O)Oc1c(Br)cc(CC(N)=O)cc1Br`, the concentration for half-maximal inhibition (IC50) in series [1] is above 100 µM; in series [2], 74.8 µM. The result in series [3] was Active.

Regarding `COc1ccc(CC(=O)Oc2c(Br)cc(CC(N)=O)cc2Br)cc1`, the concentration for half-maximal inhibition (IC50) in series [1] is above 100 µM; in series [2], 18.9 µM. Moreover, the outcome in series [4] was Active.

As for `CCOC(=O)Cc1cc(Br)c(OCCC(C)C)c(Br)c1`, the IC50 amounted to 49.2 µM in series [1] and 91.3 µM in series [2]. In addition, the result in series [5] was inactive. Besides, the Activity result in series [6] is on record as “Non-toxic”.

For the molecule `CCOC(=O)Cc1cc(Br)c(OCCCc2ccc(OC)cc2)c(Br)c1`, the IC50 in series [1] was found to be 40 µM; in series [2], 57.9 µM. For the same molecule, the outcome in series [3] and in series [7] was Active. Moreover, the Activity entry in series [6] was “Non-toxic”.

Consider `NC(=O)Cc1cc(Br)c(O)c(Br)c1`, for which the IC50 in series [1] and in series [2] was above 100 µM throughout. Further, the result in series [5] was inactive. The Activity result in series [6] is “Non-toxic”.

Regarding `CCOC(=O)Cc1cc(Br)c(OCc2ccccc2)c(Br)c1`, the IC50 in series [1] came to 29.7 µM; in series [2], 75.5 µM. Further, the result in series [4] was Active.

Regarding `CCOC(=O)Cc1cc(Br)c(OC/C=C(/C)CC/C=C(/C)CCC=C(C)C)c(Br)c1`, the IC50 turned out to be 16.5 µM in series [1] and 19.9 µM in series [2]. The result in series [3] and in series [7] was Active. The Activity result in series [6] is on record as “Non-toxic”.

Take `NC(=O)CC1(O)C=C(Br)C(=O)C(Br)=C1` [VERONGIAQUINOL]: the Activity result in series [8] is “Toxic”.

`NC(=O)Cc1cc(Br)c(OC(=O)c2ccccc2)c(Br)c1`: the IC50 in series [1] is above 100 µM; in series [2] it was 12.2 µM. The outcome in series [4] was Active.

On to `CCOC(=O)Cc1cc(Br)c(OC(=O)c2ccncc2)c(Br)c1`, for which the IC50 in series [1] is above 100 µM; in series [2], 44.6 µM. The outcome in series [4] was Active.

For the molecule `CCOC(=O)Cc1cc(Br)c(O)c(Br)c1`, the IC50 in series [1] and in series [2] was above 100 µM each time. Moreover, the result in series [5] was inactive. In addition, the Activity result in series [6] is “Non-toxic”.

(Values after ChEMBL document CHEMBL1268930, “Design, synthesis, and biological evaluation of dibromotyrosine analogues inspired by marine natural products as inhibitors of human prostate cancer proliferation, invasion, and migration” (Bioorg Med Chem, 2010).)
